We go through six compounds from PMC3286832 (Nature Communications, 2011).

The target in one assay is GLP catalytic SET domain (Homo sapiens, UniProt Q9H9B1). Put plainly: In vitro methylation assay with GLP catalytic SET domain. The assay is classed as biochemical. To be noted: [methyl-3H]AdoMet, SDS–PAGE and fluorography / autoradiogram. The procedure, abridged:
(§1)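 E. coli-expressed hG9a or hGLP SET domain (1.6 μM) was incubated with 13.0 μM substrate (mDnmt3a N-terminal fragments or other GST-tagged proteins) and 2.8 μM [methyl-3H]AdoMet in 20 mM Tris–HCl pH 8.5 at 30 °C for 8 min. Products were resolved by SDS–PAGE and detected by fluorography/autoradiography.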

The next assay deals with T1, MPP8 chromodomain (Homo sapiens, UniProt Q99549).
T1 sequence (Q99549 59-118 limits assumed): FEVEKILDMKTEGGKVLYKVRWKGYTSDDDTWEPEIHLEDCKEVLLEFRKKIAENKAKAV
Put plainly: Co-crystal structure MPP8 chromodomain–hDNMT3AK47me2 peptide. Format: binding.

The target in the next assay is G9a catalytic SET domain (Homo sapiens, UniProt Q96KQ7). In words: In vitro methylation assay with G9a catalytic SET domain. The assay is classed as biochemical. To be noted: [methyl-3H]AdoMet, 30 °C, 8 min, pH 8.5, SDS–PAGE and fluorography. The procedure, abridged: as §1
Chain of G9a catalytic SET domain (Q96KQ7 1038-1155 limits assumed): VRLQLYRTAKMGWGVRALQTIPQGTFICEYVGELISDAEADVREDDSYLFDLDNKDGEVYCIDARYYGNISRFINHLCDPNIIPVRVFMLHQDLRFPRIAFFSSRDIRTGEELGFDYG
The subject of assay [1] is DNA methylation, H3K9 methylation, H3K4 methylation. To be noted: ref [4]; cited from earlier work.

Chain of GLP catalytic SET domain (Q9H9B1 1126-1243 limits assumed): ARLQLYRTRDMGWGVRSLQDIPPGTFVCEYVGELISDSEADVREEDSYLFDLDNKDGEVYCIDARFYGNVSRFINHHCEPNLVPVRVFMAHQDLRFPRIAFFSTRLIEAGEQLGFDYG

In the case of “hDNMT3A residues 1–94: GST-tagged hDNMT3A N-terminal fragment”, in the assay with GLP catalytic SET domain, the “methylation by GLP” value is on record as “are methylated”.
On the same count and under the same terms, the entry for “hDNMT3A K47R (residues 1–223): K47R substitution in hDNMT3A N-terminal domain” is “eliminates methylation”; for “hDNMT3A residues 1–223: GST-tagged hDNMT3A N-terminal fragment” it is “are methylated”.
Consider YEPSTTARKVGRPGR [hDNMT3AK47me2], for which, on MPP8 chromodomain (54 pairs of main-chain atoms, vs PDB 3QO2), the “pairwise root-mean-square-deviation to MPP8-H3K9me3 structure” value was ~ 0.6 Å. Further, the “binding mode in MPP8 chromodomain” value at MPP8 chromodomain (crystal structure (3SVM)) is “bound in an extended conformation in an acidic cleft of the chromodomain”.
Regarding “Dnmt3a-N: N-terminal fragment of mouse Dnmt3a (residues 1–274)”, the “methylation by GLP” value with GLP catalytic SET domain is “methylate the N-terminal fragment of Dnmt3a”. In the assay with G9a catalytic SET domain, the “methylation by G9a” value is listed as “methylate the N-terminal fragment of Dnmt3a”.
As for `Nc1ncn([C@H]2C[C@H](O)[C@@H](CO)O2)c(=O)n1` [5-aza-2′-deoxycytidine], the “effect on DNA, H3K9 and H3K4 methylation” value in assay [1] was “leads to depletion of DNA methylation and of H3K9 methylation, and a corresponding increase in H3K4 methylation”.
